From ChEMBL document CHEMBL1125365, “Acyl-CoA:cholesterol O-acyl transferase (ACAT) inhibitors. 1. 2-(Alkylthio)-4,5-diphenyl-1H-imidazoles as potent inhibitors of ACAT” (J Med Chem, 1992) come the findings set out here.

The subject of one assay is Rattus norvegicus. The assay is described as follows: Tested in vivo for anti-hypercholesterolaemic activity in male Sprague-Dawley rat. It counts as functional. The method, boiled down: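 Compound was given at 0.03% w/w in the diet (about 30 mg/kg/day). Basal-diet rats (n = 4) gave a baseline that was subtracted. Plasma cholesterol was measured enzymatically, and the result was expressed as percent change versus undosed controls.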

The target of assay [1] is T1, Sterol O-acyltransferase 1 (Rattus norvegicus, UniProt O70536).
T1 sequence (O70536 whole entry): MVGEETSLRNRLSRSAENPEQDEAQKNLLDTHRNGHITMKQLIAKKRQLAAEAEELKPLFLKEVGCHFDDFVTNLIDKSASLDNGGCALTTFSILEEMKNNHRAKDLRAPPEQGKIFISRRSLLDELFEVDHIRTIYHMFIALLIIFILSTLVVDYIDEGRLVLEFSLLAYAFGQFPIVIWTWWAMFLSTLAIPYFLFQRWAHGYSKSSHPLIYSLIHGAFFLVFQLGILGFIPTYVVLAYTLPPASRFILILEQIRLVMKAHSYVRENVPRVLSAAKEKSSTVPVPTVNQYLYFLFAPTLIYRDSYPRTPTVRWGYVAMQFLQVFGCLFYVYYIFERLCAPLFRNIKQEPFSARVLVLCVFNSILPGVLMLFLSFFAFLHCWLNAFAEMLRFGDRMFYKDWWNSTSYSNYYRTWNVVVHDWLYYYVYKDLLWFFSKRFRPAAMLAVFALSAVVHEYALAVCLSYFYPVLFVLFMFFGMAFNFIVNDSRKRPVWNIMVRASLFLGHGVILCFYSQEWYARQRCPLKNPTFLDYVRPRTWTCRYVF
The assay is described as follows: Inhibition of acyl coenzyme A:cholesterol acyltransferase (ACAT) activity in rat liver microsome. It counts as microsomes. The method, boiled down:
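The assay used rat hepatic microsomes from cholesterol-fed animals (60 μg protein) and 90 μM radiolabeled oleoyl-CoA. Cholesterol ester product was resolved by TLC and counted by scintillation. IC50 was the concentration inhibiting 50% of enzyme activity.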
For orientation: Liver microsomes are vesicles of endoplasmic reticulum, rich in cytochrome P450 enzymes.

The target of assay [2] is T2, Sterol O-acyltransferase 1 (Rattus norvegicus) (UniProt O70536).
T2 sequence (whole entry): T1 sequence (O70536 whole entry)
The assay is described as follows: Tested in vitro for acyl coenzyme A:cholesterol acyltransferase (ACAT) activity in rat liver microsome at a concentration of 1 micro g/mL. It counts as microsomes. The method in brief: (§1)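 Enzyme source was hepatic microsomes from cholesterol-fed rats, 60 μg microsomal protein per reaction, with 90 μM radiolabeled oleoyl-CoA. Cholesterol ester formed was separated by TLC and quantified by scintillation counting. Compounds were tested at a single fixed concentration of 1 or 10 μg/mL, and results were given as percent inhibition of enzyme activity.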

Assay [3] addresses T2, Sterol O-acyltransferase 1 (Rattus norvegicus). The assay is described as follows: In vitro acyl coenzyme A:cholesterol acyltransferase (ACAT) activity in rat liver microsome at a concentration of 10 micro g/mL. It counts as microsomes. The method in brief:
as §1

The target is the same in assay [4]. The assay is described as follows: Tested in vitro for Acyl coenzyme A:cholesterol acyltransferase (ACAT) activity in rat liver microsome at a concentration of 1 micro g/mL.

Each structure is given as a SMILES string.

In general, IC50 refers to the midpoint of a concentration-inhibition curve. A word on the inhibition: it is the drop in the measured response relative to a control, in per cent. High values mean a strong effect, low ones a weak effect.

As to `CCOC(CCSc1nc(-c2ccccc2)c(-c2ccccc2)[nH]1)OCC`, in the assay with Rattus norvegicus, the Change came out at 4%. The same compound yielded an IC50 in assay [1] of 69 nM. The same compound displayed an inhibition in assay [2] of 95%.

Turning to `CC1(C)CC(=O)OC(CSc2nc(-c3ccccc3)c(-c3ccccc3)[nH]2)C1` (configuration not stated), the Change in the assay on Rattus norvegicus is -17%. The compound also gave a half-inhibitory concentration (IC50) in assay [1] of 100 nM. For the same compound, the inhibition in assay [2] was found to be 94%.

For the compound `Cc1cccc(-c2nc(SC[C@H]3C[C@@](C)(O)CC(=O)O3)[nH]c2-c2cccc(C)c2)c1.Cc1cccc(-c2nc(SC[C@H]3C[C@](C)(O)CC(=O)O3)[nH]c2-c2cccc(C)c2)c1`, in the assay on Rattus norvegicus, the Change is -64%. For the same compound, in assay [1], the IC50 amounted to 64 nM. In assay [2], this compound returned an inhibition of 94%.

For `c1ccc(-c2nc(SCC3CCCCO3)[nH]c2-c2ccccc2)cc1` (configuration not stated), the Change with Rattus norvegicus is given as -38%. This compound also registered a half-maximal inhibitory concentration (IC50) in assay [1] of 210 nM. The inhibition in assay [2] stood at 92%.

`C[C@@]1(O)CC(=O)OC(CSc2nc(-c3ccccc3)c(-c3ccccc3)[nH]2)C1` (some centres not stated): the inhibition in assay [3] is 98%. The Change in the assay with Rattus norvegicus is on record as -105%. In assay [1], this compound displayed an IC50 of 170 nM.

Take `c1ccc(-c2nc(SCC3OCCO3)[nH]c2-c2ccccc2)cc1`: in the assay with Rattus norvegicus, the Change is -29%. Also, the half-inhibitory concentration (IC50) in assay [1] worked out at 530 nM. In assay [2], this compound displayed an inhibition of 98%.

As for `c1ccc(-c2nc(SCC3CCCCC3)[nH]c2-c2ccccc2)cc1`, in the assay with Rattus norvegicus, the Change is -92%. The compound also displayed an IC50 in assay [1] of 100 nM. In assay [2], this compound came in with an inhibition of 95%.

Consider `c1ccc(-c2nc(SCCCC3OCCCO3)[nH]c2-c2ccccc2)cc1`, for which the Change with Rattus norvegicus was -57%. This compound also displayed an IC50 in assay [1] of 47 nM. In assay [2], the inhibition stood at 96%.

The compound `c1ccc(-c2nc(SCC3OCCCO3)[nH]c2-c2ccccc2)cc1` showed an inhibition in assay [3] of 97%. The Change with Rattus norvegicus is recorded as -10%. Besides, the IC50 in assay [1] was found to be 180 nM.

For `CCOC(CSc1nc(-c2ccccc2)c(-c2ccccc2)[nH]1)OCC`, the inhibition in assay [3] came out at 99%. Moreover, the Change in the assay on Rattus norvegicus is reported as -37%. The compound further yielded an IC50 in assay [1] of 250 nM.

As to `CC1=CC(=O)OC(CSc2nc(-c3ccccc3)c(-c3ccccc3)[nH]2)C1` (configuration not stated), the inhibition in assay [3] was found to be 98%. For the same compound, the Change in the assay on Rattus norvegicus came out at 27%. The compound also showed an IC50 in assay [1] of 200 nM.

`CO[C@]1(C)C[C@H](O)C[C@@H](CSc2nc(-c3ccccc3)c(-c3ccccc3)[nH]2)O1` gave an inhibition in assay [4] of 85%.

As for `C[C@]1(O)CC(=O)OC(CSc2nc(-c3ccccc3)c(-c3ccccc3)[nH]2)C1` (some centres not stated), the inhibition in assay [3] is 98%. Besides, the Change with Rattus norvegicus is given as -35%. Further, in assay [1], the IC50 is 140 nM.
